Common to all, as to assay type: functional
Assay [1] concerns SW1573. The experiment in a line: Growth inhibition of human SW1573 cells after 48 hrs by SRB assay. The following applies: SW1573, 48 h. The method in brief:
(§1)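 Cells maintained in RPMI 1640 with 5% heat-inactivated fetal calf serum and 2 mM L-glutamine at 37 °C, 5% CO₂, humidified air. Exponentially growing cells trypsinized and resuspended in medium containing penicillin G (100 units/mL) and streptomycin (0.1 mg/mL). Single-cell suspensions with >97% viability by trypan blue exclusion counted, diluted and seeded into 96-well plates.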
Background: The SRB assay estimates cell density from bound dye.

For assay [2], the system named is WiDr. The experiment in a line: Growth inhibition of human WiDr cells after 48 hrs by SRB assay. In short, it runs like this:
as §1

Assay [3] is described as follows: Growth inhibition of human HBL100 cells after 48 hrs by SRB assay. Conditions: HBL-100, 48 h. In short, it runs like this: as §1
Assay [4] relates to HeLa. As to the kind of experiment: Growth inhibition of human HeLa cells after 48 hrs by SRB assay. In short, it runs like this: as §1

In general, GI50 refers to the concentration at which growth is held to half of that of the control. High values mean less potent growth inhibition, low ones more potent growth inhibition. Regarding `CC1C2=C(OC1(C)C)c1cccc(O)c1C(=O)C2=O` (configuration not stated), the 50% growth inhibitory concentration (GI50) in assay [1] turned out to be 480 nM; in assay [2] it was 16000 nM; in assay [3], 340 nM; in assay [4] it was 1800 nM.

`C=C(C)C1CC2=C(O1)c1c(O)cccc1C(=O)C2=O` (configuration not stated): the GI50 came to 2700 nM in assay [1], 26000 nM in assay [2], 3000 nM in assay [3] and 3000 nM in assay [4].

For `CC1OC2=C(C(=O)C(=O)c3cccc(O)c32)C1(C)C` (configuration not stated), the 50% growth inhibitory concentration (GI50) in assay [1] is 2400 nM; in assay [2], 19000 nM; in assay [3] it was 2200 nM; in assay [4], 1900 nM.

Regarding `CC1(C)C2=C(OC1CI)c1c(O)cccc1C(=O)C2=O` (configuration not stated), the 50% growth inhibitory concentration (GI50) in assay [1] was found to be 1600 nM; in assay [2], 1800 nM; in assay [3], 1800 nM; in assay [4] it was 1600 nM.

As for `CC1OC2=C(C(=O)C(=O)c3c(O)cccc32)C1(C)C` (configuration not stated), the GI50 in assay [1] turned out to be 990 nM; in assay [2] it was 5200 nM; in assay [3], 540 nM; in assay [4], 1900 nM.

With `CC1C2=C(OC1(C)C)c1c(O)cccc1C(=O)C2=O` (configuration not stated), the GI50 in assay [1] stood at 1300 nM; in assay [2], 2100 nM; in assay [3], 2000 nM; in assay [4], 900 nM.

Consider `CC1(C)C2=C(OC1CI)c1cccc(O)c1C(=O)C2=O` (configuration not stated), for which the GI50 in assay [1] came to 800 nM; in assay [2], 1900 nM; in assay [3] it was 460 nM; in assay [4], 1500 nM.

In the case of `C=C(C)C1CC2=C(O1)c1cccc(O)c1C(=O)C2=O` (configuration not stated) [LANTALUCRATIN B], the GI50 in assay [1] turned out to be 1000 nM; in assay [2], 2200 nM; in assay [3] it was 460 nM; in assay [4], 210 nM.

The values above are taken from ChEMBL document CHEMBL3232878, “QSAR on antiproliferative naphthoquinones based on a conformation-independent approach” (2014).
